# Columns and labels:
# [1] = target: Chaperone protein DnaK (Escherichia coli) (UniProt P0A6Y8); assay: Inhibition of Escherichia coli DnaK ATPase activity incubated on shaker for 10 mins followed by 30 mins incubation by malachite green reagent based colorimetric assay
# [2] = target: Chaperone protein DnaK (Escherichia coli) (UniProt P0A6Y8); assay: Inhibition of Escherichia coli DnaK ATPase activity at 200 uM incubated on shaker for 10 mins followed by 30 mins incubation by malachite green reagent based colorimetric assay
# Homo sapiens [3] = species on record: Homo sapiens; assay: Inhibition of HSP70 in human BT/LapR1.0 cells assessed as potentiation of 1 uM of lapatinib-induced growth inhibition after 72 hrs by measuring coefficient of drug interaction by cell titer-glo based luminescence assay
# [4] = Growth inhibition of human BT474 cells at 10 uM after 72 hrs by cell titer-glo based luminescence assay; design: species or system BT-474; details: read-out: GI
# How it was run: (§1)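 Cells were trypsinised and seeded at 5000 cells/well, then cultured 24 h at 37 °C. Compound was added at 10 µM, alone or with 1 µM lapatinib, and incubated 72 h at 37 °C. CellTiter-Glo reagent was added at a volume equal to the medium, followed by 3 min shaking and 10 min at room temperature. Luminescence (ATP) was read and normalised to the blank control group.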
# Homo sapiens [5] = species on record: Homo sapiens; assay: Inhibition of HSP70 in human BT/LapR1.0 cells assessed as potentiation of 1 uM of lapatinib-induced growth inhibition at 10 uM after 72 hrs by cell titer-glo based luminescence assay
# How it was run: as §1
# BT-474 [6] = assay: Potentiation of lapatinib-induced growth inhibition of human BT474 cells assessed as coefficient of drug interaction after 72 hrs by cell titer-glo based luminescence assay; type: functional
# BT-474 [7] = assay: Potentiation of lapatinib-induced growth inhibition of human BT474 cells at 10 uM after 72 hrs by cell titer-glo based luminescence assay; type: functional; details: BT-474, 72 h, read-out: GI
# How it was run: as §1
# [8] = Growth inhibition of human BT/LapR1.0 cells at 10 uM after 72 hrs by cell titer-glo based luminescence assay; details: read-out: GI
# How it was run: as §1
inhibition [1],inhibition [2],Compound,Activity (Homo sapiens [3]),"inhibition at 72 h, 10 µM [4]",growth inhibition (GI) (Homo sapiens [5]),Activity (BT-474 [6]),inhibition of growth at 10 µM (BT-474 [7]),"inhibition at 72 h, 10 µM [8]"
,< 20%,CC(C)C(NC(=O)/C=C/c1ccccc1)NC(=S)NC1CCCCC1 (stereo not given),< 1,10.3%,75.8%,<1,80.6%,13.3%
,< 20%,CNC(=S)NC(CC(C)C)NC(=O)/C=C/c1cc(OC)c(OC)c(OC)c1 (stereo not given),< 1,10.5%,30.9%,<1,79.8%,13%
,35.8%,COc1cc(/C=C/C(=O)NC(NC(=S)NC2CCCCC2)C(C)(C)C)cc(OC)c1OC (stereo not given),0.86,13.5%,57.8%,0.56,87.3%,39.8%
Dose-dependent effect,53%,COc1ccc(-c2nc(-c3cc(C(F)(F)F)cc(C(F)(F)F)c3)n(Cc3ccc(C(N)=O)cc3)c2-c2ccc(OC)cc2)cc1,,,,,,

# The remaining lines, values behind:
Compound,inhibition [1],inhibition [2],Activity (Homo sapiens [3]),"inhibition at 72 h, 10 µM [4]",growth inhibition (GI) (Homo sapiens [5]),Activity (BT-474 [6]),inhibition of growth at 10 µM (BT-474 [7]),"inhibition at 72 h, 10 µM [8]"
N#Cc1ccc(COC[C@H]2O[C@@H](n3c(NCc4ccc(Cl)c(Cl)c4)nc4c(N)ncnc43)[C@H](O)[C@@H]2O)cc1,Dose-dependent effect,43%,,,,,,
COc1cc(/C=C/C(=O)NC(CC(C)(C)C)NC(=S)Nc2ccccn2)cc(OC)c1OC (stereo not given),,< 20%,< 1,25.8%,65.9%,<1,88.5%,31.5%
CC(C)C(NC(=O)/C=C/c1ccccc1)NC(=S)Nc1ccccc1 (stereo not given),,< 20%,< 1,9.4%,30%,<1,82%,11.5%
COc1cc(/C=C/C(=O)NC(NC(=S)Nc2ccccn2)C2CC2)cc(OC)c1OC (stereo not given),,< 20%,< 1,20.1%,59.6%,<1,87.8%,17.4%
O=C(/C=C/c1ccccc1)NC(NC(=S)Nc1ccccn1)C1CC1 (stereo not given),,< 20%,< 1,2.4%,25.2%,<1,78.8%,6%
Cc1ccccc1NC(=S)NC(CC(C)C)NC(=O)/C=C/c1ccccc1 (stereo not given),,< 20%,< 1,9.8%,23.3%,0.84,81.6%,12.8%
